Series [1] has as its system INS1. The experiment in a line: Cytoprotective activity against H2O2-induced glucolipotoxicity in rat INS-1 cells assessed as increase in cell viability at 1 to 100 nM after 24 hrs by MTT assay. The format is functional, cell-based. The method in brief: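 INS-1 cells, about 5000/well, were seeded for 4 h, then stressed with one of: glucolipotoxic medium (25 mM glucose + 0.4 mM oleate-BSA), 50 µM H2O2 or 1 µM STZ. Peptide (1, 10 or 100 nM) was added and cells were incubated 24 h. Viability was read by MTT (200 µg/mL, 3 h, 37 °C), formazan dissolved in DMSO, A570. Triplicate, repeated three times.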

The test system of series [2] is Mus musculus. The experiment in a line: Antidiabetic activity in STZ/diet-induced obese C57BL/6 mouse assessed as reduction in serum leptin level at 25 nmol/kg, ip administered daily for 4 weeks measured post last dose. The format is functional. In a few lines: (§1)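 Male C57BL/6J DIO mice on high-fat diet were treated for 4 weeks with saline as control; LFD-fed mice (n = 6/group) were used as normal reference. Water intake, food intake and body weight were recorded daily. Terminal serum leptin and adiponectin were measured by ELISA. TC, TG, HDL, LDL, ALT and AST were measured on a clinical chemistry analyzer.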

Series [3] relates to Mus musculus. Nature of the series: Antidiabetic activity in C57BL/6 mouse assessed as reduction in blood glucose level at 25 nmol/kg, ip treated 30 mins prior to glucose challenge measured up to 90 mins by IPGTT. The format is functional, organism-based. In a few lines: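 Male C57BL/6 mice, 6 weeks old, fasted overnight (12 h), n = 6/group; given 25 nmol/kg or saline i.p., then i.p. glucose challenge (2.0 g/kg) 30 min later, set as 0 h. Glucose challenges were repeated at 6 h intervals to mimic three meals a day. Blood glucose was followed and AUC calculated.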

Series [4] deals with INS1. The experiment in a line: Cytoprotective activity against STZ-induced oxidative stress in rat INS-1 cells assessed as cell death at 1 nM after 24 hrs by MTT assay (reference value: 45%). It is filed as functional.
In series [5] the test system is INS1. The experiment in a line: Cytoprotective activity against STZ-induced oxidative stress in rat INS-1 cells assessed as cell death at 10 to 100 nM after 24 hrs by MTT assay (reference value: 45%). It is filed as functional. (In general: Tetrazolium dyes change colour on reduction, which living cells bring about.)
In series [6] the test system is Mus musculus. Nature of the series: Antidiabetic activity in STZ-induced diabetic Kunming mouse model assessed as reduction in HbA1c level at 25 nmol/kg, ip administered once daily for 3 weeks measured at post last dose by Beckman coulter based method. The format is functional, organism-based. In a few lines:
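STZ diabetes induced with 40 mg/kg/day i.p. for 5 consecutive days after overnight fasting. Mice with fasting glucose ≥11.1 mM were grouped by matched body weight and dosed 25 nmol/kg i.p. once daily for 3 weeks; saline served as control. Fasting plasma glucose was measured every five days, and HbA1c at day 24; n = 6/group.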

Series [7] concerns the target Albumin (Homo sapiens, UniProt P02768). Nature of the series: Binding affinity to human serum albumin after 3 hrs by LC-MS/MS analysis. More on the design: concentration or dose not given beside the values. The method in brief: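 HSA was coupled to NHS-activated Sepharose (6–7 mg HSA/mL wet resin); an inactivated albumin-free resin served as control. Peptide (100 µg/mL in PBS) was incubated with each resin for 3 h at 25 °C. After centrifugation, unbound peptide in the supernatant was quantified by LC-MS/MS.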

The test system of series [8] is Mus musculus. The experiment in a line: Antidiabetic activity in STZ/diet-induced obese C57BL/6 mouse assessed as reduction in serum total triglyceride level at 25 nmol/kg, ip administered daily for 4 weeks measured post last dose. The format is functional, organism-based. In a few lines:
as §1

Series [9] deals with Mus musculus. Nature of the series: Hypoglycemic activity in STZ-induced diabetic Kunming mouse model assessed as reduction in glucose AUC (0 to 36 hrs) at 150 nmol/kg, ip administered as single dose. It is filed as functional, organism-based. In a few lines: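 Non-fasted STZ-diabetic Kunming mice with free access to food and water received a single i.p. injection (25 or 150 nmol/kg) or saline; n = 6/group. Blood glucose was followed over time. Euglycemic duration was defined as time below 8.35 mmol/L, and glucose AUC0–36h was calculated.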

The target in series [10] is Glucagon-like peptide 1 receptor (Homo sapiens, UniProt P43220). Nature of the series: Agonist activity at recombinant human GLP1 receptor expressed in HEK293 cells assessed as cAMP accumulation by TR-FRET assay. It is filed as functional, cell-based. A general note: Cyclic AMP is a second messenger, typically raised through Gs and lowered through Gi signalling.

The structures appear in SMILES notation. Activity calls are given as the source filed them.

Sequence of Glucagon-like peptide 1 receptor (P43220 whole entry): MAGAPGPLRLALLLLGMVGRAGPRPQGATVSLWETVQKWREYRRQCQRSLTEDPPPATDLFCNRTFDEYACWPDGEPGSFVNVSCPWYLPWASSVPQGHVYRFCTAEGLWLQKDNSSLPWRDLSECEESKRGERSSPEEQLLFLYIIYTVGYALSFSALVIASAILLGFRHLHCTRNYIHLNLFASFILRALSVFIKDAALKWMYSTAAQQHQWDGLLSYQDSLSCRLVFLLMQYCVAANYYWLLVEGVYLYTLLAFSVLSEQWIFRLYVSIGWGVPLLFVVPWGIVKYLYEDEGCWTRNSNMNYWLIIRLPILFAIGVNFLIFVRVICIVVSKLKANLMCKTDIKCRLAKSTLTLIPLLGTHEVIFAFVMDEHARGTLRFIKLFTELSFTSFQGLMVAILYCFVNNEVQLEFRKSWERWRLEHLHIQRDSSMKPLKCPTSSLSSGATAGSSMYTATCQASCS
Sequence of Albumin (P02768 whole entry): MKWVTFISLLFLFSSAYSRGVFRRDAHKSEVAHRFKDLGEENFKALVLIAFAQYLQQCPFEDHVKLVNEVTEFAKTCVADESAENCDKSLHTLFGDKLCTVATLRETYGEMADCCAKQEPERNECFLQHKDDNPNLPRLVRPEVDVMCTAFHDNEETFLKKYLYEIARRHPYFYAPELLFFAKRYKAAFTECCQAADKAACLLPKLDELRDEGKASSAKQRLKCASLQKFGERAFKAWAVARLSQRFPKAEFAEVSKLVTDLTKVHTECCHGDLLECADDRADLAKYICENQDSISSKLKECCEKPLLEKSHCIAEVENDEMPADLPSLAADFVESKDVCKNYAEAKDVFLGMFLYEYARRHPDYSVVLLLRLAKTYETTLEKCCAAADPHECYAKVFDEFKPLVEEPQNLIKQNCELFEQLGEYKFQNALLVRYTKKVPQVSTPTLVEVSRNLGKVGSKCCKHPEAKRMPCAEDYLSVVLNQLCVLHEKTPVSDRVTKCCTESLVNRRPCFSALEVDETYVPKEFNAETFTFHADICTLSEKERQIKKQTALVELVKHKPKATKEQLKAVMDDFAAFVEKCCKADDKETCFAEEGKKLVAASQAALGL

On to `CC[C@H](C)[C@H](NC(=O)[C@H](Cc1ccccc1)NC(=O)[C@H](CCC(=O)O)NC(=O)[C@H](CCCCN)NC(=O)[C@H](C)NC(=O)[C@H](C)NC(=O)[C@H](CCC(N)=O)NC(=O)CNC(=O)[C@H](CCC(=O)O)NC(=O)[C@H](CC(C)C)NC(=O)[C@H](Cc1ccc(O)cc1)NC(=O)[C@H](CO)NC(=O)[C@H](CO)NC(=O)[C@@H](NC(=O)[C@H](CC(=O)O)NC(=O)[C@H](CO)NC(=O)[C@@H](NC(=O)[C@H](Cc1ccccc1)NC(=O)[C@@H](NC(=O)CNC(=O)[C@H](CCC(=O)O)NC(=O)CNC(=O)[C@@H](N)Cc1cnc[nH]1)[C@@H](C)O)[C@@H](C)O)C(C)C)C(=O)N[C@@H](C)C(=O)N[C@@H](Cc1c[nH]c2ccccc12)C(=O)N[C@@H](CC(C)C)C(=O)N[C@H](C(=O)N[C@@H](CCCCN)C(=O)NCC(=O)N[C@@H](CCCNC(=N)N)C(=O)N[C@@H](CSC1CC(=O)N(CCCCCCCCCCCC(=O)O)C1=O)C(N)=O)C(C)C` (stereo not given in full), for which the outcome in series [1], in [6], in series [8] and in [9] was Active. The Activity in [2] stood at 2.5 ng/mL; in [4], 28.8%; in series [5], 21.9%; in [7] it was 62.4%. In series [3], the outcome was inactive. The EC50 in series [10] is 0.0198 nM.

Broadly, the EC50 is the concentration that produces a half-maximal response.

Values taken from ChEMBL document CHEMBL4219235, “Novel fatty acid chain modified GLP-1 derivatives with prolonged in vivo glucose-lowering ability and balanced glucoregulatory activity” (Bioorg Med Chem, 2018).
